According to article PMC5910468 (Advances in Therapy, 2018):
Like-named read-outs stand apart in the source and are kept apart here.

Experiments:
[1] = format: in vivo, human; conditions: for Gastrointestinal disorders, proportion of subjects / Adverse events, proportion of subjects: 8 subjects
Outline: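 Double-blind, placebo-controlled, 13 weeks of once-weekly s.c. dosing plus 5 weeks of follow-up. Monitored adverse events, hypoglycemic episodes, vital signs, ECG and physical examination. Laboratory tests covered hematology, biochemistry, calcitonin and urinalysis, and anti-drug antibodies were measured at follow-up. Every randomized subject given at least one dose was included in the safety analysis.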

[2] = semaglutide; cited from earlier work
[3] = Anti-semaglutide antibodies; format: in vivo, human; conditions: both populations, 0.5 and 1.0 mg, at follow-up
[4] = format: in vivo, human; conditions: for AUC0–168h,sema,SS estimated race ratio [95% CI] (Japanese/Caucasian) / Cmax,sema,SS estimated race ratio [95% CI] (Japanese/Caucasian): steady state
Outline: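 Healthy Japanese or Caucasian men, s.c. once weekly with stepwise escalation from 0.25 mg. Plasma drug measured by validated LC–MS/MS. Dense sampling 0–168 h after first dose and 0–840 h after last dose (day 84), with pre-dose troughs from day 7 to 84. AUC0–168h by linear trapezoidal method at actual times. Racc,DC = (AUC_SS/last dose)/(AUC_SD/first dose). Log values fitted by linear normal model (race, dose, race×dose) and back-transformed to ratios with 95% CI.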

[5] = Pulse rate change from baseline to end of treatment; format: in vivo, human
[6] = SUSTAIN 6, no change with placebo, cited from earlier work
[7] = Japanese subjects, 0.5 mg, placebo 16.7%
[8] = Japanese subjects, 1.0 mg, placebo 16.7%
[9] = semaglutide 0.5 mg s.c. once weekly
[10] = semaglutide 1.0 mg s.c. once weekly

**Q.** Which results are given for CC[C@H](C)[C@H](NC(=O)[C@H](Cc1ccccc1)NC(=O)[C@H](CCC(=O)O)NC(=O)[C@H](CCCCNC(=O)COCCOCCNC(=O)COCCOCCNC(=O)CC[C@H](NC(=O)CCCCCCCCCCCCCCCCC(=O)O)C(=O)O)NC(=O)[C@H](C)NC(=O)[C@H](C)NC(=O)[C@H](CCC(N)=O)NC(=O)CNC(=O)[C@H](CCC(=O)O)NC(=O)[C@H](CC(C)C)NC(=O)[C@H](Cc1ccc(O)cc1)NC(=O)[C@H](CO)NC(=O)[C@H](CO)NC(=O)[C@@H](NC(=O)[C@H](CC(=O)O)NC(=O)[C@H](CO)NC(=O)[C@@H](NC(=O)[C@H](Cc1ccccc1)NC(=O)[C@@H](NC(=O)CNC(=O)[C@H](CCC(=O)O)NC(=O)C(C)(C)NC(=O)[C@@H](N)Cc1cnc[nH]1)[C@@H](C)O)[C@@H](C)O)C(C)C)C(=O)N[C@@H](C)C(=O)N[C@@H](Cc1c[nH]c2ccccc12)C(=O)N[C@@H](CC(C)C)C(=O)N[C@H](C(=O)N[C@@H](CCCNC(=N)N)C(=O)NCC(=O)N[C@@H](CCCNC(=N)N)C(=O)NCC(=O)O)C(C)C [Semaglutide]?
**A.** Gastrointestinal disorders, proportion of subjects ([1]; Caucasian subjects, 0.5 mg, placebo 0.0%): 25.0%; Adverse events, proportion of subjects ([1]; Caucasian subjects, 0.5 mg, placebo 33.3%): 50.0%; Gastrointestinal disorders, proportion of subjects ([1]; Caucasian subjects, 1.0 mg, placebo 0.0%): 25.0%; Adverse events, proportion of subjects ([1]; Caucasian subjects, 1.0 mg, placebo 33.3%): 62.5%; Adverse events, proportion of subjects [1, 7]: 75.0%; Gastrointestinal disorders, proportion of subjects [1, 7]: 62.5%; Adverse events, proportion of subjects [1, 8]: 62.5%; Gastrointestinal disorders, proportion of subjects [1, 8]: 37.5%; Biochemistry parameters, including amylase, lipase and calcitonin ([1]; any of the treatment or race groups): No noticeable trends; ECG readings or physical examinations ([1]; both populations, 0.5 and 1.0 mg): no clinically significant abnormalities; Hypoglycemic events ([1]; both populations, 0.5 and 1.0 mg, during the trial): No hypoglycemic events were reported; Severity of adverse events ([1]; both populations, 0.5 and 1.0 mg, none were severe): mild to moderate; Half-life (t1/2) [2]: ~ 1 week; Development of anti-semaglutide antibodies [3]: No subjects developed anti-semaglutide antibodies; Dose-corrected accumulation ratio ([4]; overall statement, once-weekly dosing, both races and doses): approximately 2; Racc,DC,sema estimated race ratio [95% CI] (Japanese/Caucasian) ([4]; semaglutide 0.5 mg): 0.87 [0.78; 0.96]; AUC0–168h,sema,SS estimated race ratio [95% CI] (Japanese/Caucasian) [4, 9]: 1.06 [0.92; 1.23]; Cmax,sema,SS estimated race ratio [95% CI] (Japanese/Caucasian) [4, 9]: 1.06 [0.91; 1.23]; Racc,DC,sema estimated race ratio [95% CI] (Japanese/Caucasian) ([4]; semaglutide 1.0 mg): 0.90 [0.82; 1.00]; AUC0–168h,sema,SS estimated race ratio [95% CI] (Japanese/Caucasian) [4, 10]: 0.99 [0.85; 1.16]; Cmax,sema,SS estimated race ratio [95% CI] (Japanese/Caucasian) [4, 10]: 1.02 [0.87; 1.19]; Pulse rate increase from baseline to end of treatment ([5]; Caucasian subjects, 0.5 mg, placebo 2.8 bpm): 14.6 bpm; Pulse rate increase from baseline to end of treatment ([5]; Caucasian subjects, 1.0 mg, placebo 2.8 bpm): 10.5 bpm; Pulse rate increase from baseline to end of treatment ([5]; Japanese subjects, 0.5 mg, placebo decrease of 0.5 bpm): 8.5 bpm; Pulse rate increase from baseline to end of treatment ([5]; Japanese subjects, 1.0 mg, placebo decrease of 0.5 bpm): 10.4 bpm; Mean pulse rate increase ([6]; semaglutide 0.5 mg): 2.1 bpm; Mean pulse rate increase ([6]; semaglutide 1.0 mg): 2.4 bpm
